Shown are actives, neighbours in structure and some others; about 9.4% of the full set was active somewhere.
SKKanGAS inh: S. pyogenes SKKanGAS growth inhibitors in kanamycin, primary screen, streptokinase expression inhibitor project, SKKanGAS strain, BacTiter-Glo luminescence | 6 h | inhibition, % at 7.5 µM | 1.3% of 300,000 active | AID 1662, 2009;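 active = mean replicate score, as percent of positive control median, at least 50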;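 also: strain carries kanamycin resistance gene driven by streptokinase promoter and grows in 40 µg/ml kanamycin; loss of luminescence reflects streptokinase promoter inhibition or plain growth inhibition; 0% = median of DMSO wells and 100% = positive control at its reference dose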
Mdm2 MdmX PPI: inhibitors of human Mdm2-MdmX association, primary screen, cell-based, luminescence, split luciferase, SaOS-2, uHTS. Protein Mdm4 (Homo sapiens) + E3 ubiquitin-protein ligase Mdm2 (Homo sapiens), …. SaOS-2 split-luciferase Mdm2/MdmX complementation. inhibition, % at 8 µM. 3% of 330,000 active. AID 485346, 2010;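 active = inhibition of at least 50% at 8 µM in the primary screen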
Beta cell apopt: inhibitors of cytokine-induced beta cell apoptosis, primary screen, luminescence; INS-1E cytokine-induced death, ATP luminescence, 48 h; percent of positive-control rescue, neutral wells zero; protection from apoptosis, % (test concentration not listed); 0.8% of 300,000 active; AID 435005, 2010;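 active = Every replicate reaches about 75%, or at least half do and their mean reaches it too, limit read from the data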;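 also: 0% = cytokine-treated negative control wells and 100% = positive control rescue; higher means more ATP so stronger rescue from cytokine killing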
Lmaj promast: Leishmania major promastigote growth inhibition, primary screen; Leishmania major promastigotes, resazurin fluorescence viability; inhibition, % at 10 µM; 9% of 200,000 active; in the data active = inhibition above about 50%;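 also: promastigotes grown with compound for 44 hours at 28 °C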
CSC inhib: cancer stem cell viability inhibitors, primary screen, luminescence. AID 2717, 2010. 1.1% of 300,000 active. cancer stem cell-like cells viability. inhibition, % at 7.5 µM; in the data active = inhibition above about 75%; tested in HMLE shEcad cells
T cruzi repl: inhibitors of intracellular T. cruzi growth, primary screen, luminescence, NIH3T3 host cells. 1.4% of 300,000 active. T. cruzi beta-gal in NIH3T3, 90 h. inhibition, % (concentration not given with the values);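 active = mean inhibition across valid replicates above about 55%, limit read from the data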;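 also: signal also drops with host cell toxicity which is not excluded here; 0% = plate median of DMSO wells and 100% = zero luminescence signal; higher percent means less beta-gal luminescence so fewer parasites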
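System: NIH/3T3 fibroblasts plus reporter T. cruzi. Medium: DMEM plus 2% FBS. Probe or stimulus: 5000 reporter trypomastigotes per well. Compound: single 50 nL compound addition per well in DMSO. Incubation: co-culture of at least 90 h after 3 h attachment. Detection: GalScreen β-gal luminescence, detergent lysis, 60 min. Evaluation: parasite load inhibition, %.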
* marks the source's active call; other numbers are inactive results.

Results for Cc1cccc(C)c1OCC(O)CN(Cc1ccccc1O)C1CCCCC1 (stereo not given) ?
SKKanGAS inh: 0.5; Mdm2 MdmX PPI: 5.1; Beta cell apopt: 28.3; Lmaj promast: 94.0*; CSC inhib: 25.1; T cruzi repl: 26.9

What do the screens show for `Cc1ccc(/C=N\NC(=O)C2COc3cc4ccccc4cc3O2)o1` (stereo not given)?
SKKanGAS inh: -1.2; Mdm2 MdmX PPI: -0.3; Beta cell apopt: -8.7; Lmaj promast: 0.2; CSC inhib: -6.5; T cruzi repl: -0.6

How did O=C(N/N=C\C=C\c1ccc2c(c1)OCO2)c1cccnc1 do in these assays?
Mdm2 MdmX PPI: 10.5; Beta cell apopt: 2.6; Lmaj promast: 2.5; CSC inhib: 7.8; T cruzi repl: 2.5

Results for Cc1cc(=O)oc2cc(OCC(=O)Nc3ccc(S(=O)(=O)N(C)C)cc3)ccc12 ?
SKKanGAS inh: -4.2; Mdm2 MdmX PPI: 4.4; Beta cell apopt: -1.8; CSC inhib: -3.8; T cruzi repl: -3.1

What do the screens show for `CCOc1ccc(C(OC(=O)c2ccco2)C(=O)NCc2ccc(C)cc2)cc1` (stereo not given)?
SKKanGAS inh: -6.0; Mdm2 MdmX PPI: -15.6; Beta cell apopt: -3.0; Lmaj promast: 3.0; CSC inhib: 3.3; T cruzi repl: -8.0

Results for COc1cc(/C=C2\COC/C(=C\c3cc(OC)c(OC)c(OC)c3)C2=O)cc(OC)c1OC ?
SKKanGAS inh: -6.1; T cruzi repl: 10.5

How did COc1ccc(NC(=S)Nc2cc(S(=O)(=O)N3CCCCC3)ccc2OC)cc1 do in these assays?
SKKanGAS inh: 1.9; Mdm2 MdmX PPI: 5.4; Beta cell apopt: -5.5; Lmaj promast: 90.9*; CSC inhib: 9.6; T cruzi repl: -10.1

Results for CC1=C(C(=O)OCCNC(=O)c2ccccc2O)C(c2ccccc2[N+](=O)[O-])C(C(=O)OCC2CCCO2)=C(C)N1 (stereo not given) ?
SKKanGAS inh: 6.7; Mdm2 MdmX PPI: 11.0; Beta cell apopt: inconclusive; Lmaj promast: 92.9*; CSC inhib: -18.2; T cruzi repl: 18.0

Results for COc1ccccc1-n1c(-c2ccccc2)c[nH]c1=S ?
SKKanGAS inh: -3.3; Lmaj promast: 3.9; T cruzi repl: -8.6

What do the screens show for `COC(=O)C1=CN(Cc2ccc(OC)c(OC)c2)C=C(C(=O)OC)C1c1cccc(OC)c1OC`?
SKKanGAS inh: -3.2; Mdm2 MdmX PPI: -20.3; Beta cell apopt: -7.6; CSC inhib: 5.6; T cruzi repl: 61.3*

What do the screens show for `CN(C)CCNc1ncnc2c1sc1nc(N3CCCC3)c3c(c12)CC(C)(C)OC3`?
SKKanGAS inh: 7.9; Mdm2 MdmX PPI: 34.0; T cruzi repl: 37.4

How did Cc1cccc(NC(=O)c2cc3c(=O)n4ccccc4nc3n(CC(C)C)c2=N)c1 do in these assays?
SKKanGAS inh: -1.4; Mdm2 MdmX PPI: 48.3; Beta cell apopt: 1.7; Lmaj promast: -4.2; CSC inhib: 3.9; T cruzi repl: 12.4

Results for O=C(C(Cc1ccccc1)N1C(=O)c2ccccc2C1=O)N1c2ccccc2CCc2ccccc21 (stereo not given) ?
SKKanGAS inh: -0.3; Mdm2 MdmX PPI: 38.3; Beta cell apopt: 25.6; Lmaj promast: 57.5*; CSC inhib: 19.8; T cruzi repl: 30.5

How did Cc1cccc(OCC(=O)Nc2cc(NC(=O)COc3cccc(C)c3C)cc(C(=O)O)c2)c1C do in these assays?
SKKanGAS inh: 19.2; Mdm2 MdmX PPI: 25.3; Beta cell apopt: -0.3; CSC inhib: 9.3; T cruzi repl: 7.6

What do the screens show for `CCOc1ccc(-c2cc(C(=O)N/N=C/c3cccnc3)c3ccccc3n2)cc1`?
SKKanGAS inh: 4.7; Mdm2 MdmX PPI: 9.0; Beta cell apopt: 10.1; CSC inhib: 63.8; T cruzi repl: 18.2

Results for C=CCOc1ccc(C2C(C#N)=C(N)N(Nc3ccccc3)C3=C2C(=O)CCC3)cc1OC (stereo not given) ?
SKKanGAS inh: 4.4; Mdm2 MdmX PPI: 6.5; Beta cell apopt: 1.0; Lmaj promast: 96.2*; CSC inhib: 13.8; T cruzi repl: 7.8

How did CN(Cc1ccccc1)c1nc(CN2CCOCC2)nc2scc(-c3ccccc3)c12 do in these assays?
SKKanGAS inh: 40.0; Mdm2 MdmX PPI: -2.0; Beta cell apopt: 0.5; Lmaj promast: 18.0; CSC inhib: 18.5; T cruzi repl: 0.6

Results for COC(=O)NC(NC(=S)Nc1cccc(C)c1)C(Cl)(Cl)Cl (stereo not given) ?
SKKanGAS inh: -1.7; Mdm2 MdmX PPI: -3.8; Beta cell apopt: 1.5; Lmaj promast: 12.7; T cruzi repl: 11.7

High-throughput results deposited in PubChem by several laboratories.
